{"source": "ChEMBL document CHEMBL1136228", "about": "(Bioorg Med Chem Lett, 2003)", "key": {"[1]": {"molecular_target": "T1, Peroxisome proliferator-activated receptor gamma (Homo sapiens, UniProt P37231)", "T1 sequence (P37231 whole entry)": "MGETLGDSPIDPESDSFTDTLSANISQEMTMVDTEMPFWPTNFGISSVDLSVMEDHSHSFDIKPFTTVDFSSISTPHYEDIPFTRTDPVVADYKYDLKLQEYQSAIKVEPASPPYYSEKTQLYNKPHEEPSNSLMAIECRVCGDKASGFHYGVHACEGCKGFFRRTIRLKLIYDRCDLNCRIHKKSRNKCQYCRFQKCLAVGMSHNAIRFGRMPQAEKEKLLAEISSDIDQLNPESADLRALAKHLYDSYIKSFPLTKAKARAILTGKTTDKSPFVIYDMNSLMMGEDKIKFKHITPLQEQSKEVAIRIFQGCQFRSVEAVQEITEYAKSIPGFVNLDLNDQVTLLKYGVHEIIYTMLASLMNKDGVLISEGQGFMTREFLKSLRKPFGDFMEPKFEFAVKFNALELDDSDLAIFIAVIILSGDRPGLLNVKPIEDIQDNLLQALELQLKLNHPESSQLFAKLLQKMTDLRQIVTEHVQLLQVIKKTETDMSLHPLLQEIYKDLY"}, "[2]": {"molecular_target": "T2, Peroxisome proliferator-activated receptor alpha (Homo sapiens, UniProt Q07869)", "T2 sequence (Q07869 whole entry)": "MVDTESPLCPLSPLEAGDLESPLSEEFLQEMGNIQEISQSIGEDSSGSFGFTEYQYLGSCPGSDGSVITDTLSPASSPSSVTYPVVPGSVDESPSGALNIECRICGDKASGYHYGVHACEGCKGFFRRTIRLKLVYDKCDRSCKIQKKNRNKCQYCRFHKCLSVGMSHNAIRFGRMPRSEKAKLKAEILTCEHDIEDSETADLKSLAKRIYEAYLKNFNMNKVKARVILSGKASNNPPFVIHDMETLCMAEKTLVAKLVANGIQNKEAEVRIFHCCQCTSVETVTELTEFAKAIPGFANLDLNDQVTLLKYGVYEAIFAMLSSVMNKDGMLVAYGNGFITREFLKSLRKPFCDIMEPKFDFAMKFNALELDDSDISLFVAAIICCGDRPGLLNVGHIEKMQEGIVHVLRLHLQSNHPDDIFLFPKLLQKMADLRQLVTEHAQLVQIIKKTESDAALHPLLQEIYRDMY"}, "[3]": {"molecular_target": "T2, Peroxisome proliferator-activated receptor alpha", "remark": "listed apart in the source"}, "[4]": {"molecular_target": "T1, Peroxisome proliferator-activated receptor gamma", "remark": "listed apart in the source"}, "Mus musculus [5]": {"system": "Mus musculus", "test": "Fasting plasma glucose level after 10 mg/kg peroral administration in db/db Mouse", "format": "functional", "details": "route oral", "outline": "(§1)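 db/db (lepr db-3J/lepr db-3J) mice dosed orally once daily for 11 days; fasting plasma glucose measured at day 11. Correction is expressed as mean glucose lowering, as a percentage of the difference between vehicle-treated db/db and lean control mice.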"}, "Mus musculus [6]": {"system": "Mus musculus", "test": "Fasting plasma glucose levels after 30 mg/kg peroral administration in db/db Mouse", "format": "functional", "details": "route oral", "outline": "as §1"}, "[7]": {"molecular_target": "T1, Peroxisome proliferator-activated receptor gamma", "test": "Binding affinity towards peroxisome proliferator activated receptor gamma (PPAR gamma): Weakly active"}, "[8]": {"molecular_target": "T1, Peroxisome proliferator-activated receptor gamma", "test": "Binding affinity towards peroxisome proliferator activated receptor gamma (PPAR gamma); weakly active"}, "[9]": {"molecular_target": "T2, Peroxisome proliferator-activated receptor alpha", "test": "Binding affinity towards peroxisome proliferator activated receptor alpha (PPAR alpha); weakly active"}, "Mus musculus [10]": {"system": "Mus musculus", "test": "Fasting plasma glucose levels after 1 mg/kg peroral administration in db/db Mouse", "format": "functional", "details": "route oral", "outline": "as §1"}, "Mus musculus [11]": {"system": "Mus musculus", "test": "Fasting plasma glucose levels after 3 mg/kg peroral administration in db/db Mouse", "format": "functional", "details": "route oral", "outline": "as §1"}, "Rattus norvegicus [12]": {"system": "Rattus norvegicus", "test": "Body weight of Sprague-Dawley rat after 30 mg/kg peroral administration", "details": "route oral"}, "Rattus norvegicus [13]": {"system": "Rattus norvegicus", "test": "Heart weight of Sprague-Dawley rat after 30 mg/kg peroral administration", "details": "route oral"}, "Rattus norvegicus [14]": {"system": "Rattus norvegicus", "test": "Triglyceride change in Sprague-Dawley rat after 30 mg/kg peroral administration", "details": "route oral"}, "Rattus norvegicus [15]": {"system": "Rattus norvegicus", "test": "Total Cholesterol change in Sprague-Dawley rat after 30 mg/kg peroral administration", "details": "route oral"}, "Rattus norvegicus [16]": {"system": "Rattus norvegicus", "test": "Brown adipose tissue weight in Sprague-Dawley rat after 30 mg/kg peroral administration", "details": "route oral"}, "Rattus norvegicus [17]": {"system": "Rattus norvegicus", "test": "Body weight of Sprague-Dawley rat after 10 mg/kg peroral administration", "details": "route oral"}, "Rattus norvegicus [18]": {"system": "Rattus norvegicus", "test": "Heart weight of Sprague-Dawley rat after 10 mg/kg peroral administration", "details": "route oral"}, "Rattus norvegicus [19]": {"system": "Rattus norvegicus", "test": "Triglyceride change in Sprague-Dawley rat after 10 mg/kg peroral administration", "details": "route oral"}, "Rattus norvegicus [20]": {"system": "Rattus norvegicus", "test": "Total Cholesterol change in Sprague-Dawley rat after 10 mg/kg peroral administration", "details": "route oral"}, "Rattus norvegicus [21]": {"system": "Rattus norvegicus", "test": "Brown adipose tissue weight in Sprague-Dawley rat after 10 mg/kg peroral administration", "details": "route oral"}, "Mus musculus [22]": {"system": "Mus musculus", "test": "Fasting plasma glucose levels after 15 mg/kg peroral administration in db/db Mouse", "format": "functional", "details": "route oral", "outline": "as §1"}, "Mus musculus [23]": {"system": "Mus musculus", "test": "Fasting plasma glucose levels after 5 mg/kg peroral administration in db/db Mouse", "format": "functional", "details": "route oral", "outline": "as §1"}}}
{"compound": "CCCc1c(O)c(C(=O)CC)cc(Cl)c1OC(C(=O)O)c1ccccc1", "note": "(centres undefined)", "values": [{"measurement": "Ki", "setting": "[1]", "result": 985, "unit": "nM"}, {"measurement": "EC50", "setting": "[2]", "result": 804, "unit": "nM"}, {"measurement": "Ki", "setting": "[3]", "result": 293, "unit": "nM"}, {"measurement": "EC50", "setting": "[4]", "result": 3760, "unit": "nM"}]}
{"compound": "CCCc1cc2c(C(F)(F)F)noc2c(CCC)c1O[C@H](C(=O)O)c1ccccc1", "values": [{"measurement": "FPG correction", "setting": "Mus musculus [5]", "result": 50, "unit": "%"}, {"measurement": "Ki", "setting": "[1]", "result": 618, "unit": "nM"}, {"measurement": "Ki", "setting": "[3]", "result": 12, "unit": "nM"}, {"measurement": "EC50", "setting": "[4]", "result": 194, "unit": "nM"}]}
{"compound": "COC(=O)c1cc(C)c(OC(C(=O)O)c2ccccc2)c(C)c1", "note": "(centres undefined)", "values": [{"measurement": "Ki", "setting": "[1]", "result": "> 10000", "unit": "nM"}, {"measurement": "Ki", "setting": "[3]", "result": 225, "unit": "nM"}]}
{"compound": "CCCc1c(OC(C(=O)O)c2ccccc2)ccc2c(C(F)(F)F)noc12", "note": "(centres undefined)", "values": [{"measurement": "FPG correction", "setting": "Mus musculus [6]", "result": -5, "unit": "%"}, {"measurement": "Ki", "setting": "[7]", "result": "Partially active"}, {"measurement": "EC50", "setting": "[2]", "result": 836, "unit": "nM"}, {"measurement": "Ki", "setting": "[3]", "result": 98, "unit": "nM"}, {"measurement": "EC50", "setting": "[4]", "result": 4600, "unit": "nM"}]}
{"compound": "CCCc1cc2c(C(F)(F)F)noc2c(CCC)c1O[C@@H](C(=O)O)c1ccccc1", "values": [{"measurement": "Ki", "setting": "[8]", "result": "Partially active"}, {"measurement": "Ki", "setting": "[9]", "result": "Partially active"}, {"measurement": "EC50", "setting": "[4]", "result": 3150, "unit": "nM"}]}
{"compound": "CCCc1cc2c(C(F)(F)F)noc2c(CCC)c1OC(C(=O)O)c1ccc(C(F)(F)F)cc1", "note": "(centres undefined)", "values": [{"measurement": "FPG correction", "setting": "Mus musculus [10]", "result": 21, "unit": "%"}, {"measurement": "FPG correction", "setting": "Mus musculus [11]", "result": 41, "unit": "%"}, {"measurement": "FPG correction", "setting": "Mus musculus [5]", "result": 83, "unit": "%"}, {"measurement": "Ki", "setting": "[1]", "result": 104, "unit": "nM"}, {"measurement": "EC50", "setting": "[2]", "result": 23, "unit": "nM"}, {"measurement": "Ki", "setting": "[3]", "result": 18, "unit": "nM"}, {"measurement": "EC50", "setting": "[4]", "result": 79, "unit": "nM"}, {"measurement": "Body weight", "setting": "Rattus norvegicus [12]", "result": 318, "unit": "g"}, {"measurement": "Heart weight", "setting": "Rattus norvegicus [13]", "result": 1.14, "unit": "g"}, {"measurement": "Change", "setting": "Rattus norvegicus [14]", "result": -41, "unit": "%"}, {"measurement": "Change", "setting": "Rattus norvegicus [15]", "result": -32, "unit": "%"}, {"measurement": "BAT weight", "setting": "Rattus norvegicus [16]", "result": 0.27, "unit": "g"}]}
{"compound": "CCCc1cc(C(=O)CC)c(O)c(CCC)c1OC(C(=O)O)c1ccccc1", "note": "(centres undefined)", "values": [{"measurement": "FPG correction", "setting": "Mus musculus [6]", "result": 55, "unit": "%"}, {"measurement": "FPG correction", "setting": "Mus musculus [5]", "result": 42, "unit": "%"}, {"measurement": "Ki", "setting": "[7]", "result": "Partially active"}, {"measurement": "EC50", "setting": "[2]", "result": 37, "unit": "nM"}, {"measurement": "Ki", "setting": "[3]", "result": 81, "unit": "nM"}, {"measurement": "EC50", "setting": "[4]", "result": 1090, "unit": "nM"}, {"measurement": "Body weight", "setting": "Rattus norvegicus [17]", "result": 290, "unit": "g"}, {"measurement": "Body weight", "setting": "Rattus norvegicus [12]", "result": 294, "unit": "g"}, {"measurement": "Heart weight", "setting": "Rattus norvegicus [18]", "result": 1.11, "unit": "g"}, {"measurement": "Heart weight", "setting": "Rattus norvegicus [13]", "result": 1.06, "unit": "g"}, {"measurement": "Change", "setting": "Rattus norvegicus [19]", "result": -64, "unit": "%"}, {"measurement": "Change", "setting": "Rattus norvegicus [14]", "result": -8, "unit": "%"}, {"measurement": "Change", "setting": "Rattus norvegicus [20]", "result": -36, "unit": "%"}, {"measurement": "Change", "setting": "Rattus norvegicus [15]", "result": -7, "unit": "%"}, {"measurement": "BAT weight", "setting": "Rattus norvegicus [21]", "result": 0.29, "unit": "g"}, {"measurement": "BAT weight", "setting": "Rattus norvegicus [16]", "result": 0.34, "unit": "g"}]}
{"compound": "CCCc1cc2c(C(F)(F)F)noc2c(CCC)c1OC(C(=O)O)c1ccc(CCc2ccccn2)cc1", "note": "(centres undefined)", "values": [{"measurement": "FPG correction", "setting": "Mus musculus [5]", "result": 75, "unit": "%"}, {"measurement": "Ki", "setting": "[1]", "result": 197, "unit": "nM"}, {"measurement": "EC50", "setting": "[2]", "result": 28, "unit": "nM"}, {"measurement": "Ki", "setting": "[3]", "result": 65, "unit": "nM"}, {"measurement": "EC50", "setting": "[4]", "result": 110, "unit": "nM"}]}
{"compound": "CCCc1cc(C(=O)OC)cc(CCC)c1OC(C(=O)O)c1ccccc1", "note": "(centres undefined)", "values": [{"measurement": "Ki", "setting": "[1]", "result": 1100, "unit": "nM"}, {"measurement": "Ki", "setting": "[3]", "result": 63, "unit": "nM"}]}
{"compound": "CCCc1c(OC(C(=O)O)c2ccccc2)c(Cl)cc2c(CC)noc12", "note": "(centres undefined)", "values": [{"measurement": "FPG correction", "setting": "Mus musculus [22]", "result": 47, "unit": "%"}, {"measurement": "FPG correction", "setting": "Mus musculus [23]", "result": 10, "unit": "%"}, {"measurement": "Ki", "setting": "[8]", "result": "Partially active"}, {"measurement": "EC50", "setting": "[2]", "result": 162, "unit": "nM"}, {"measurement": "Ki", "setting": "[3]", "result": 38, "unit": "nM"}, {"measurement": "EC50", "setting": "[4]", "result": 1120, "unit": "nM"}, {"measurement": "Body weight", "setting": "Rattus norvegicus [12]", "result": 312, "unit": "g"}, {"measurement": "Heart weight", "setting": "Rattus norvegicus [13]", "result": 1.22, "unit": "g"}, {"measurement": "Change", "setting": "Rattus norvegicus [14]", "result": -11, "unit": "%"}, {"measurement": "Change", "setting": "Rattus norvegicus [15]", "result": -9, "unit": "%"}, {"measurement": "BAT weight", "setting": "Rattus norvegicus [16]", "result": 0.34, "unit": "g"}]}
